PMC7442688 (Nature chemical biology, 2020)

Target: T1, purified mLYPLAL1 (Mus musculus, UniProt Q3UFF7)
T1 sequence (Q3UFF7 1-239): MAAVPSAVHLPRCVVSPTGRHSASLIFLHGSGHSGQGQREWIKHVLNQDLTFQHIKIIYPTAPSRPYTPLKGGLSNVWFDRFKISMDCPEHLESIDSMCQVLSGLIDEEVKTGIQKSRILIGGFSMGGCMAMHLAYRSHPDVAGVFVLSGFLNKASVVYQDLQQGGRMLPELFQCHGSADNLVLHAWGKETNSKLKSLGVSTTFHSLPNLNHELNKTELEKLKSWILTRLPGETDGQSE
Assay: NanoDSF thermal stability assay
Format: binding
Conditions: recombinant mLYPLAL1
How it was run: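 Purified mouse LYPLAL1 (2.3 μM final) in PBS pH 7.4 with varying test compound concentrations (2% DMSO final) in capillaries. Intrinsic-fluorescence nanoDSF over a 20–95°C ramp at 1°C/min. Kd estimated by isothermal analysis of the unfolding data.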

effect on thermal stability of mLYPLAL1: not seen
SMILES: COc1ccc(S(=O)(=O)n2nc(NCc3ccc(Cl)cc3)nc2N)cc1 [Compound 80, 3-(4-chlorobenzyl)amino-1-((4-methoxyphenyl)sulfonyl)-5-amino-1H-1,2,4-triazole]
